From ChEMBL document CHEMBL4177719, “Synthesis and evaluation of biaryl derivatives for structural characterization of selective monoamine oxidase B inhibitors toward Parkinson's disease therapy” (Bioorg Med Chem, 2018)
The source made the active and inactive calls. The calls are words filed in the database; no cut-off is given here.

What was measured:
[1] = target: T1, Amine oxidase [flavin-containing] A (Homo sapiens, UniProt P21397); assay: Inhibition of recombinant human MAO-A using p-tyramine as substrate preincubated for 15 mins followed by substrate addition measured after 20 mins by amplex red reagent based spectrophotometric assay
T1 sequence (P21397 whole entry): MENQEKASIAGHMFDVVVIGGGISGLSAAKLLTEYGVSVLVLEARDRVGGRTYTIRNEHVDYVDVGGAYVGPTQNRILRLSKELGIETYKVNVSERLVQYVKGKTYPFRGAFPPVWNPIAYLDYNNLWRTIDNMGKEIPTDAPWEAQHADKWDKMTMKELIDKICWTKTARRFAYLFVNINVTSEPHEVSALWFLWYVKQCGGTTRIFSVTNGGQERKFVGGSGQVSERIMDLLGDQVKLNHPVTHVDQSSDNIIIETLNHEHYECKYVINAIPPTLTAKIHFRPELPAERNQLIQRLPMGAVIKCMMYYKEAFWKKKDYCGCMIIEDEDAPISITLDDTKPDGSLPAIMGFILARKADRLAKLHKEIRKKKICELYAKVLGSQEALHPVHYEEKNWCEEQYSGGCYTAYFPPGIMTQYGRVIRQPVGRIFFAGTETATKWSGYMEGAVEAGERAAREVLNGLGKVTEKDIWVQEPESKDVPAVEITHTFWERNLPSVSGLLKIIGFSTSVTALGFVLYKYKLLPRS
How it was run: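 Recombinant human MAO-A with compounds at final 10⁻⁵–10 µM, preincubated 15 min at 37 °C in 50 mM sodium phosphate, pH 7.4. Reaction started by adding 200 µM Amplex Red, 2 U/mL horseradish peroxidase and 2 mM p-tyramine. IC50 came from dose-response curves in quadruplicate, as mean ± S.E.M.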

[2] = target: T2, Amine oxidase [flavin-containing] B (Homo sapiens, UniProt P27338); assay: Inhibition of recombinant human MAO-B using benzylamine as substrate preincubated for 15 mins followed by substrate addition measured after 20 mins by amplex red reagent based spectrophotometric assay
T2 sequence (P27338 whole entry): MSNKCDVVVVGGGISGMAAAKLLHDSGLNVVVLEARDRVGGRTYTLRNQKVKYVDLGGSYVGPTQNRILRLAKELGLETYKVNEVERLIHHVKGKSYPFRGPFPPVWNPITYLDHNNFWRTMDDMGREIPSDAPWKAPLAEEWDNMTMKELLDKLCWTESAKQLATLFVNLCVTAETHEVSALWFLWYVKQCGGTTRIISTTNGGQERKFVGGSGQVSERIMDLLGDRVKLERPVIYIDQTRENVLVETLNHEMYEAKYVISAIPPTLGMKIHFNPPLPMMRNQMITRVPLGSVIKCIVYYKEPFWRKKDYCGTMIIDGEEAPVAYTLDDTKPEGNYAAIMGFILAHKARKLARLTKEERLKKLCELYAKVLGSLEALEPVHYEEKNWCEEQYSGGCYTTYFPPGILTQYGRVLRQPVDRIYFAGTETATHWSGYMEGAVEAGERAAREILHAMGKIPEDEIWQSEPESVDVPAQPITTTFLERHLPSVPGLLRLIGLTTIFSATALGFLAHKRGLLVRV

Homo sapiens = species on record: Homo sapiens; assay: Selectivity index, ratio of IC50 for recombinant human MAO-A to IC50 for recombinant human MAO-B
Mus musculus [3] = assay: Anti-parkinson's activity in MPTP-induced C57Bl/6 mouse model of Parkinson's disease assessed as restoration of motor ability by measuring ascending ability to reach stable position at 30 mg/kg, po administered for 3 consecutive days measured 6 days after MPTP injection by coathanger method; type: functional, organism-based
How it was run: (§1)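 Male C57Bl/6 mice, 10 weeks old, 23–25 g (n = 5-8 per group). MPTP-HCl 20 mg/kg i.p., given as 4 injections at 2 h intervals. Drug 30 mg/kg/day p.o. for 3 consecutive days spanning MPTP dosing. Vehicle was 12.5% castor oil/ethanol (equal parts) in distilled water. Saline-treated controls.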

[4] = target: T2, Amine oxidase [flavin-containing] B; assay: Competitive inhibition of recombinant human MAO-B using varying level of benzylamine substrate preincubated for 15 mins followed by substrate addition measured after 20 mins by Lineweaver-Burk plot analysis
How it was run: (§2)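 Recombinant human MAO-B with benzylamine at 0.065, 0.125, 0.25, 0.5, 1, 2 and 4 mM, with inhibitor at 0, 0.3, 1 and 3 nM. Amplex Red/HRP H2O2-coupled fluorescence in 50 mM sodium phosphate pH 7.4 at 37 °C. Initial rates taken from progression curves; Lineweaver-Burk double-reciprocal analysis.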

Mus musculus [5] = assay: Restoration of MPTP-induced tyrosine hydroxylase enzyme activity loss in C57Bl/6 mouse assessed as enzyme activity loss in DAergic neurons of substantia nigra pars compacta at 30 mg/kg, po administered for 3 consecutive days measured 6 days after MPTP injection by DAB staining based microscopic method; type: functional; how it was run: as §1
Mus musculus [6] = assay: Anti-parkinson's activity in MPTP-induced C57Bl/6 mouse model of Parkinson's disease assessed as restoration of MPTP-induced weight loss at 30 mg/kg, po administered for 3 consecutive days; type: functional, organism-based; how it was run: as §1
Mus musculus [7] = assay: (§3) Anti-parkinson's activity in MPTP-induced C57Bl/6 mouse model of Parkinson's disease assessed as restoration of motor ability at 30 mg/kg, po administered for 3 consecutive days measured 6 days after MPTP injection by vertical grid test; type: functional, organism-based; how it was run: as §1
[8] = target: T2, Amine oxidase [flavin-containing] B; assay: Competitive inhibition of recombinant human MAO-B assessed as Vmax for substrate using varying level of benzylamine substrate preincubated for 15 mins followed by substrate addition measured after 20 mins by Lineweaver-Burk plot analysis; how it was run: as §2
Mus musculus [9] = assay: as §3, with “MPTP-induced reduction in TH-immunoreactive fiber density in striatum” for “motor ability”, “DAB staining based microscopic method” for “vertical grid test”; type: functional, organism-based; how it was run: as §1

Row | SMILES | IC50 [1] [µM] | IC50 [2] [nM] | Ratio IC50 (Homo sapiens) | further results
1 | NCCc1ccc(-c2ccccc2Cl)cc1 | > 10 | 8340 | > 1.2 | 
2 | CC(=O)N[C@H]1CC(=O)N(c2ccc(OCc3cccc(F)c3)cc2)C1 [SEMBRAGILINE] |  | 16 |  | 
3 | COc1cccc(COc2ccc(CN)cc2)c1 | > 30 | 175 | > 170 | 
4 | NCc1ccc(OCc2cccc(C(F)(F)F)c2)cc1 | > 100 | 387 | > 250 | 
5 | NCCc1ccc(OCc2cccc(Cl)c2)cc1 | > 100 | 62 | > 1600 | 
6 | NCCc1ccc(-c2ccc(F)cc2)cc1 | > 10 | 6810 | > 1.5 | 
7 | NCCc1ccc(OCc2cccc(C(F)(F)F)c2)cc1 | > 100 | 110 | > 900 | 
8 | NCCc1ccc(-c2cccc(C(F)(F)F)c2)cc1 | > 10 | 1570 | > 6.4 | 
9 | NCCc1ccc(-c2ccc(C(F)(F)F)cc2)cc1 | > 10 | 41 | > 240 | 
10 | COc1ccc(CN[C@@H](C)C(N)=O)cc1 | > 10 | > 10000 |  | 
11 | NCCc1ccc(-c2cccc(Cl)c2)cc1 | > 10 | 2110 | > 4.7 | 
12 | NC(=O)c1ccc(OCc2cccc(C(F)(F)F)c2)cc1 | > 100 | 1110 | > 90 | 
13 | NCCc1ccc(-c2ccc(Cl)cc2)cc1 | > 10 | 625 | > 16 | 
14 | NCCc1ccc(OCc2ccccc2C(F)(F)F)cc1 | > 100 | 1800 | > 55 | 
15 | COc1ccc(-c2ccc(CCN)cc2)cc1 | > 10 | 5760 | > 1.7 | 
16 | NCCc1ccc(OCc2ccccc2F)cc1 | > 10 | 396 | > 25 | 
17 | NCCc1ccc(OCc2ccc(Cl)cc2)cc1 | > 100 | 59 | > 1600 | 
18 | COc1ccc(COc2ccc(CN)cc2)cc1 | > 100 | 283 | > 350 | 
19 | NCc1ccc(OCc2cccc(Cl)c2)cc1 | > 100 | 257 | > 380 | 
20 | NCCc1ccc(-c2cccc(F)c2)cc1 | > 10 | > 10000 |  | 
21 | NC(=O)c1ccc(OCc2ccc(C(F)(F)F)cc2)cc1 | > 100 | 642 | > 150 | 
22 | NCCc1ccc(OCc2cccc(F)c2)cc1 | > 100 | 193 | > 510 | 
23 | COc1cccc(COc2ccc(CCN)cc2)c1 | > 10 | 305 | > 33 | 
24 | Cl.NCCc1ccc(OCc2ccc(C(F)(F)F)cc2)cc1 | > 100 | 9 | > 11000 | Activity (Mus musculus [3]): Active; Ki [4]: 6.88 nM; Activity (Mus musculus [5]): 38%; Activity (Mus musculus [6]): Active; Activity (Mus musculus [7]): Active; Vmax [8]: 5.86 ×10⁷ U/min; Activity (Mus musculus [9]): Active
25 | NCCc1ccc(OCc2ccc(F)cc2)cc1 | > 100 | 109 | > 910 | 
26 | COc1cccc(-c2ccc(CCN)cc2)c1 | > 10 | 5000 | > 1.9 | 
27 | NCCc1ccc(-c2ccccc2F)cc1 | > 10 | > 10000 |  | 
28 | NCc1ccc(OCc2ccc(C(F)(F)F)cc2)cc1 | > 100 | 136 | > 730 | 
29 | NCCc1ccc(OCc2ccccc2Cl)cc1 | > 10 | 2850 | > 3.5 | 

Further lines, with some results ahead:

Row | IC50 [1] [µM] | IC50 [2] [nM] | Ratio IC50 (Homo sapiens) | SMILES | further results
30 | > 30 | > 10000 |  | Nc1ccc(OCc2ccccc2F)cc1 | 
31 | > 100 | 1050 | > 95 | NC(=O)c1ccc(OCc2ccccc2F)cc1 | 
32 | > 100 | 3230 | > 31 | NCc1ccc(OCc2ccccc2)cc1 | 
33 | > 100 | 926 | > 100 | NCc1ccc(OCc2cccc(F)c2)cc1 | 
34 | > 100 | 271 | > 360 | NC(=O)c1ccc(OCc2ccc(F)cc2)cc1 | 
35 | > 100 | 2020 | > 49 | NC(=O)c1ccc(OCc2ccccc2C(F)(F)F)cc1 | 
36 | > 100 | 3150 | > 32 | NCc1ccc(OCc2ccccc2C(F)(F)F)cc1 | 
37 | > 100 | 1460 | > 68 | NCc1ccc(OCc2ccccc2F)cc1 | 
38 | > 100 | 402 | > 240 | Nc1ccc(OCc2ccc(C(F)(F)F)cc2)cc1 | 
39 | > 100 | > 10000 |  | Nc1ccc(OCc2ccccc2C(F)(F)F)cc1 | 
40 | > 100 | 1510 | > 66 | Nc1ccc(OCc2cccc(C(F)(F)F)c2)cc1 | 
41 | > 100 | 2480 | > 40 | Nc1ccc(OCc2cccc(F)c2)cc1 | 
42 | > 100 | 3320 | > 30 | Nc1ccc(OCc2ccc(F)cc2)cc1 | 
43 | > 100 | 1550 | > 65 | NC(=O)c1ccc(OCc2cccc(F)c2)cc1 | 
44 | > 100 | 452 | > 220 | NCc1ccc(OCc2ccc(F)cc2)cc1 | 
45 | > 30 | 440 | > 68 | NCc1ccc(OCc2ccc(Cl)cc2)cc1 | 
